Reference: paper PMC9948165 (ACS Omega, 2023)

system: HCT116 cells; experiment: Cell cycle analysis by flow cytometry; assay type: cell-based, human; conditions: HCT116, 10 μM, 24 h
How it was run: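 HCT116 cells in log phase were seeded at 1 × 10^6 per well in six-well plates and grown 24 h at 37 °C. They were PBS-washed, given fresh medium with 10 μM test compound for 24 h, trypsinised and washed in cold PBS. Cells were fixed in 70% ethanol at −20 °C for 48 h, treated with RNase A at 37 °C for 30 min, then PI for 30 min at RT in the dark. Flow cytometry DNA content was model-fitted into cell-cycle phases.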

SMILES	cell cycle blocking effect
O=C1[O][Pt]2([NH][C@@H]3CCCC[C@H]3[NH]2)[O]C1=O [oxaliplatin, reference compound]	blocked it in the G1/S/G2 phase with comparable effects
N.N.[Cl][Pt][Cl] [cisplatin, reference compound]	mainly blocked the cell cycle in the S phase

system: A549 cells; experiment: MTT cytotoxicity assay, A549; assay type: cell-based, human; conditions: read-out: IC50 A549 cells, 72 h
How it was run: (§1)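 Cells seeded at 5 × 10^3 per well in 96-well plates and left overnight: A549 and HCT116 in RPMI-1640, LO2 in DMEM. Medium replaced with test compound at 100, 50, 25, 12.5, 6.25, 3.125 or 1.5625 μM for 72 h; medium-only control. MTT (5 mg/mL) added for 4 h, formazan dissolved in DMSO, OD read at 490 nm; IC50 derived.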

SMILES	IC50 [µM]
c1cnc2c([O][Ga]([O]c3cccc4cccnc34)[O]c3cccc4cccnc34)cccc2c1 [CP-1, [Ga(HQL)3]]	3.8 ± 1.1
Clc1ccc([O][Ga]([O]c2ccc(Cl)c3cccnc23)[O]c2ccc(Cl)c3cccnc23)c2ncccc12 [CP-3, [Ga(ClQL)3]]	8.7 ± 0.8
O=C1[O][Pt]2([NH][C@@H]3CCCC[C@H]3[NH]2)[O]C1=O [oxaliplatin, reference compound]	3.2 ± 0.2
Cc1ccc2cccc([O][Ga]([O]c3cccc4ccc(C)nc34)[O]c3cccc4ccc(C)nc34)c2n1 [CP-2, [Ga(MQL)3]]	6.1 ± 0.8
N.N.[Cl][Pt][Cl] [cisplatin, reference compound]	7.5 ± 0.7

system: HCT116 cells; experiment: MTT cytotoxicity assay, HCT116; assay type: cell-based, human; conditions: at 25 μM, 72 h
How it was run: as §1

SMILES	cytotoxicity against HCT116 cells [%]
Clc1ccc([O][Ga]([O]c2ccc(Cl)c3cccnc23)[O]c2ccc(Cl)c3cccnc23)c2ncccc12 [CP-3, [Ga(ClQL)3]]	91.98

same assay, conditions: read-out: IC50 HCT116 cells, 72 h

SMILES	IC50 [µM]
c1cnc2c([O][Ga]([O]c3cccc4cccnc34)[O]c3cccc4cccnc34)cccc2c1 [CP-1, [Ga(HQL)3]]	1.2 ± 0.2
Clc1ccc([O][Ga]([O]c2ccc(Cl)c3cccnc23)[O]c2ccc(Cl)c3cccnc23)c2ncccc12 [CP-3, [Ga(ClQL)3]]	2 ± 0.3
O=C1[O][Pt]2([NH][C@@H]3CCCC[C@H]3[NH]2)[O]C1=O [oxaliplatin, reference compound]	8.3 ± 0.4
Cc1ccc2cccc([O][Ga]([O]c3cccc4ccc(C)nc34)[O]c3cccc4ccc(C)nc34)c2n1 [CP-2, [Ga(MQL)3]]	4.7 ± 0.7
N.N.[Cl][Pt][Cl] [cisplatin, reference compound]	5.7

system: LO2 cells; experiment: MTT cytotoxicity assay, LO2 normal hepatocytes; assay type: cell-based, human; conditions: read-out: IC50 LO2 cells, 72 h, normal hepatocyte cell line
How it was run: as §1

SMILES	IC50 [µM]
c1cnc2c([O][Ga]([O]c3cccc4cccnc34)[O]c3cccc4cccnc34)cccc2c1 [CP-1, [Ga(HQL)3]]	8 ± 1
Clc1ccc([O][Ga]([O]c2ccc(Cl)c3cccnc23)[O]c2ccc(Cl)c3cccnc23)c2ncccc12 [CP-3, [Ga(ClQL)3]]	23.3 ± 5.3
O=C1[O][Pt]2([NH][C@@H]3CCCC[C@H]3[NH]2)[O]C1=O [oxaliplatin, reference compound]	2.3 ± 0.3
Cc1ccc2cccc([O][Ga]([O]c3cccc4ccc(C)nc34)[O]c3cccc4ccc(C)nc34)c2n1 [CP-2, [Ga(MQL)3]]	3.3 ± 0.5
N.N.[Cl][Pt][Cl] [cisplatin, reference compound]	0.7
